The text below walks through data of ChEMBL document CHEMBL1132964, “Selective ET(A) antagonists. 5. Discovery and structure-activity relationships of phenoxyphenylacetic acid derivatives” (J Med Chem, 2000).

In brackets after ≈: the same amount, converted by molar mass. Several values for one entry are separate records, joined by “and”; a condition that tells them apart may be missing. Equal entries are not always repeated. Activity calls are given as the source filed them. The rule behind the calls is not given here. Some results are limits rather than exact numbers.

One data set has as its target T1, Endothelin-1 receptor (Rattus norvegicus, UniProt P26684).
T1 sequence (P26684 whole entry): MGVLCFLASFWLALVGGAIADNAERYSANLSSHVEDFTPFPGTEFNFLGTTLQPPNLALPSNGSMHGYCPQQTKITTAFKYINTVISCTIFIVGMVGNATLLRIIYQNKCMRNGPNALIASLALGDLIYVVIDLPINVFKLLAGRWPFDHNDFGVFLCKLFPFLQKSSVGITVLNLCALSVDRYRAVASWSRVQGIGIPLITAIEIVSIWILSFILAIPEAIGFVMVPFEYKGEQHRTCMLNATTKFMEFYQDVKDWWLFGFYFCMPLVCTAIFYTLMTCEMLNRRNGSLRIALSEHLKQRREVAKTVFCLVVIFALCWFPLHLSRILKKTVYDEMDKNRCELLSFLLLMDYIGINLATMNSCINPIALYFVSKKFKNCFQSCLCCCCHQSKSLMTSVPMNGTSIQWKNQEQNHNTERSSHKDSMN
Kind of data set: In vitro ability to antagonise the binding of [125I]ET1 to the rat aortic A10 cell membrane endothelin A receptor. Format: cell membranes.

Data set [1] is described as follows: Oral bioavailability in rat (Sprague-Dawley) (male) (dose 10 mg/kg). In kind it is ADME, organism-based. The settings on record: in vivo. An outline of the steps: (§1)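 Single 10 mg/kg oral dose to male Sprague-Dawley rats or male Beagle dogs. Plasma Cpmax (µg/mL), Tmax (h), t1/2 (h) and bioavailability (%) derived from the plasma profile.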
The nature of data set [2]: Tested for half life in male Sprague-Dawley rats dosed at 10 mg/kg orally. Format: ADME, organism-based. Set-up: dose 10 mg/kg, route oral. The conditions noted are these: rat, in vivo, po. Put shortly: as §1
Data set [3] can be described thus: Maximal plasma concentration in male Sprague-Dawley rats at 10 mg/kg oral dose. The conditions noted are these: rat. In kind it is ADME, organism-based. Details: dose 10 mg/kg, route oral. An outline of the steps: as §1
A short description of data set [4]: Measured solubility. In kind it is ADME, organism-based, Rattus norvegicus.
Data set [5] can be described thus: Tested for Tmax in male Sprague-Dawley rats dosed at 10 mg/kg orally. Set-up: dose 10 mg/kg, route oral. Format: ADME, organism-based. The settings on record: rat, in vivo, po. An outline of the steps:
as §1

A further data set is filed under the species Rattus norvegicus. Kind of data set: Tested for inhibition of ET-1 induced contraction against isolated Rat aortic rings denuded of the endothelium. Format: functional, Aorta. Put shortly: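 Endothelium-denuded rat aortic rings contracted by ET-1. Tested compound at increasing concentrations, with ET-1 dose-response curves run in its presence. Antagonism expressed as pKb from the rightward shift of the ET-1 curve. Determinations in duplicate, with 95% confidence limits.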

Data set [6] has as its system Endothelin receptor type A (Rattus norvegicus). Kind of data set: Inhibition of Endothelin A receptor in pithed rats 3 hour after oral administration at 75 umol/kg.
For data set [7] the test system is unchanged. Kind of data set: Activity against Endothelin A receptor in pithed rats after intravenous administration at 25 umol/kg.
For data set [8] the test system is unchanged. Nature of the data set: Inhibition of Endothelin A receptor in pithed rats 1.5 hour after oral administration at 75 uM/kg.
A short description of data set [9]: Tested for Tmax in male Beagle dogs dosed at 10 mg/kg orally. In kind it is ADME, organism-based, Canis lupus familiaris. Details: dose 10 mg/kg, route oral. The settings on record: dog, in vivo, po. An outline of the steps: as §1
Data set [10] in a line: Tested for bioavailability in male Beagle dogs dosed at 10 mg/kg orally. Format: ADME, organism-based, Canis lupus familiaris. The settings on record: dog, in vivo, po, read-out: Bioavailabiility. An outline of the steps:
as §1

A short description of data set [11]: Tested for half life in male Beagle dogs dosed at 10 mg/kg orally. Details: dose 10 mg/kg, route oral. The settings on record: dog, in vivo, po. Format: ADME, organism-based, Canis lupus familiaris. An outline of the steps:
as §1

Data set [12] in a line: Maximal plasma concentration in male Beagle dogs at 10 mg/kg oral dose. Format: ADME, organism-based, Canis lupus familiaris. The conditions noted are these: dog. Set-up: dose 10 mg/kg, route oral. An outline of the steps: as §1

At Endothelin-1 receptor, `COc1cc(COc2ccc(C#N)c(OC(C(=O)O)c3ccccc3C)c2)cc(OC)c1OC` (centres undefined) came in with an IC50 above 3000 nM.

The compound `Cc1ccccc1C(Oc1cc(OCc2ccc3ocnc3c2)ccc1C#N)C(=O)O` (centres undefined) came in with an IC50 at Endothelin-1 receptor of 75 nM.

`Cc1ccccc1[C@H](Oc1cc(OCc2ccc3c(c2)OCO3)ccc1C#N)C(=O)O`: at Endothelin-1 receptor, the IC50 was determined as 6 nM. Compared with the last compound, the IC50 is about 12-fold lower.

As to `Cc1ccccc1C(Oc1cc(OCc2ccc3c(c2)OCCO3)ccc1C#N)C(=O)O` (centres undefined), at Endothelin-1 receptor, the IC50 came out at 1500 nM.

At Endothelin-1 receptor, `N#Cc1ccc(OCc2ccsc2)cc1OC(C(=O)O)c1ccc(Cl)cc1` (centres undefined) yielded an IC50 of 504 nM.

For `N#Cc1ccc(OCc2ccsc2)cc1OC(C(=O)O)c1ccccc1Cl` (centres undefined), in data set [1], the bioavailability worked out at 129%. For the same compound, in data set [2], the half-life was 5 h. Further, the IC50 on Endothelin-1 receptor is 17 nM. The compound also had a Cmax in data set [3] of 62000 ng/mL. Besides, the solubility in [4] is 1190 µg/mL (≈ 2.98 mM). Further, the time to peak (Tmax) in [5] was 0.5 h. Also, the pKb in the data set listed under Rattus norvegicus came out at 7.76.

At Endothelin-1 receptor, `N#Cc1ccc(OCc2ccsc2)cc1OC(C(=O)O)c1ccccc1C(F)(F)F` (centres undefined) came in with an IC50 of 53 nM.

With `Cc1ccccc1C(Oc1cc(OCc2cncs2)ccc1C#N)C(=O)O` (centres undefined), the IC50 at Endothelin-1 receptor was found to be 30 nM. Against the preceding compound, the IC50 is about 1.8-fold lower.

Regarding `N#Cc1ccc(OCc2ccncc2)cc1OC(C(=O)O)c1ccccc1Cl` (centres undefined), the Activity was 1.7 µM/kg in data set [6], 46.8 µM/kg in data set [7] and 2.7 µM/kg in data set [8]. This compound also returned a 50% inhibitory concentration (IC50) on Endothelin-1 receptor of 6 nM. In the data set filed under Rattus norvegicus, this compound yielded a pKb of 7.7.

In turn, `Cc1ccccc1C(Oc1cc(OCc2ccsc2)ccc1C#N)C(=O)O` (centres undefined) yielded an IC50 at Endothelin-1 receptor of 20 nM. The compound further returned a pKb in the data set filed under Rattus norvegicus of 7.9.

In the case of `N#Cc1ccc(OCc2ccsc2)cc1OC(C(=O)O)c1ccoc1` (centres undefined), the IC50 on Endothelin-1 receptor worked out at 2850 nM. This counts as single-digit micromolar.

At Endothelin-1 receptor, `Cc1ccccc1C(Oc1cc(OCc2ccccc2)ccc1C#N)C(=O)O` (centres undefined) displayed an IC50 of 49 nM. Against the preceding compound, the IC50 is about 58-fold lower.

As to `Cc1ccccc1C(Oc1cc(OCc2ccsn2)ccc1C#N)C(=O)O` (centres undefined), on Endothelin-1 receptor, the IC50 is 220 nM.

In the case of `N#Cc1ccc(OCc2ccsc2)cc1OC(C(=O)O)c1ccccc1F` (centres undefined), the IC50 on Endothelin-1 receptor is 22 nM.

`Cc1ccccc1C(Oc1cc(OCc2ccoc2)ccc1C#N)C(=O)O` (centres undefined) had an IC50 at Endothelin-1 receptor of 68 nM. This IC50 is about 3.1-fold higher than that of the compound before.

Regarding `Cc1ccccc1C(Oc1cc(OCc2ccc3c(c2)OCO3)ccc1C#N)C(=O)[O-].[Na+]` (centres undefined), the Tmax stood at 0.5 h in [9] and 1 h in data set [5]. Also, the figures for the bioavailability in data set [1] and in data set [10] were 84% and 89%, respectively. For the same compound, the half-life is 2.8 h in data set [2] and 7.4 h in data set [11]. The compound further returned an IC50 at Endothelin-1 receptor of 7 nM. In addition, the values for the Cmax in [3] and in [12] were 5900 ng/mL and 30100 ng/mL, respectively. This compound registered a solubility in [4] above 20000 µg/mL. In addition, the negative-log Kb (pKb) in the data set listed under Rattus norvegicus came to 8.1.

As to `Cc1ccccc1C(Oc1cc(OCc2ccc3ncoc3c2)ccc1C#N)C(=O)O` (centres undefined), the Activity in data set [6] was determined as 3.1 µM/kg; in data set [7], 63 µM/kg. The compound further registered an IC50 at Endothelin-1 receptor of 6 nM. Also, the outcome in data set [8] was inactive. The pKb in the data set listed under Rattus norvegicus worked out at 7.8.

As for `N#Cc1ccc(OCc2ccsc2)cc1OC(C(=O)O)c1ccccc1Br` (centres undefined), the IC50 at Endothelin-1 receptor was 51 nM. This counts as double-digit nanomolar.

With `Cc1ccccc1C(Oc1cc(OCc2c(C)cccc2C)ccc1C#N)C(=O)O` (centres undefined), the IC50 on Endothelin-1 receptor amounted to 857 nM. This IC50 lies about 17-fold higher than the previous one.

Turning to `N#Cc1ccc(OCc2ccc3c(c2)OCO3)cc1OC(C(=O)O)c1ccccc1` (centres undefined), the IC50 at Endothelin-1 receptor came out at 41 nM. In [7], this compound yielded an Activity of 7.6 µM/kg. The same compound showed a pKb in the data set listed under Rattus norvegicus of 7.4.

In the case of `Cc1ccccc1C(Oc1cc(OCc2ccncc2)ccc1C#N)C(=O)[O-].[Na+]` (centres undefined), the bioavailability in data set [1] came to 9%. This compound also showed a half-life in data set [2] of 0.2 h. At Endothelin-1 receptor, the concentration for half-maximal inhibition (IC50) was 5 nM. In addition, the highest level in data set [3] (Cmax) was 290 ng/mL. Besides, the Tmax in data set [5] was determined as 2 h.

In turn, `Cc1ccccc1[C@H](Oc1cc(OCc2ccncc2)ccc1C#N)C(=O)O` came in with a 50% inhibitory concentration (IC50) at Endothelin-1 receptor of 5 nM. Further, the pKb in the data set listed under Rattus norvegicus was 8.3.

Turning to `N#Cc1ccc(OCc2ccsc2)cc1OC(C(=O)O)c1ccccc1` (centres undefined), the IC50 at Endothelin-1 receptor turned out to be 70 nM. The pKb in the data set listed under Rattus norvegicus is listed as 7.24.

As for `N#Cc1ccc(OCc2ccc3c(c2)OCO3)cc1OC(C(=O)O)c1ccccc1Cl` (centres undefined), the figures for the Activity in data set [6], in [7] and in data set [8] were 10 µM/kg, 13.8 µM/kg and 19 µM/kg, respectively. Moreover, in data set [1], the bioavailability came out at 76%. The compound further gave a half-life in data set [2] of 6.3 h. The IC50 at Endothelin-1 receptor was determined as 14 nM. Moreover, in [3], the Cmax amounted to 22000 ng/mL. The amount in solution in data set [4] (solubility) came to 1680 µg/mL (≈ 3.84 mM). Moreover, the time to peak (Tmax) in [5] came to 1 h. Further, the pKb in the data set listed under Rattus norvegicus was found to be 8.

Take `Cc1ccccc1C(Oc1cc(OCc2ccccn2)ccc1C#N)C(=O)O` (centres undefined): the concentration for half-maximal inhibition (IC50) at Endothelin-1 receptor is above 3000 nM.

`Cc1ccccc1C(Oc1cc(OCc2cccnc2)ccc1C#N)C(=O)O` (centres undefined) gave an IC50 at Endothelin-1 receptor of 30 nM. This counts as double-digit nanomolar.

As for `N#Cc1ccc(OCc2ccc3ncoc3c2)cc1OC(C(=O)O)c1ccccc1Cl` (centres undefined), the IC50 at Endothelin-1 receptor was found to be 9 nM. This compound came in with a pKb in the data set filed under Rattus norvegicus of 7.5.

On Endothelin-1 receptor, `N#Cc1ccc(OCc2ccc3c(c2)OCO3)cc1OC(C(=O)O)c1ccccc1C(F)(F)F` (centres undefined) displayed a 50% inhibitory concentration (IC50) of 16 nM. The Activity in data set [7] amounted to 9 µM/kg. For the same compound, in the data set listed under Rattus norvegicus, the negative-log Kb (pKb) was determined as 7.4.

`N#Cc1ccc(OCc2ccnnc2)cc1OC(C(=O)O)c1ccccc1Cl` (centres undefined) gave an IC50 at Endothelin-1 receptor of 44 nM.

With `Cc1ccccc1C(Oc1cc(OCc2ccnc(F)c2)ccc1C#N)C(=O)O` (centres undefined), the IC50 at Endothelin-1 receptor is 23 nM.

Compound `Cc1ccccc1C(Oc1cc(OCc2ccc3c(c2)OCO3)ccc1C#N)C(=O)O` (centres undefined) [listing 1 of 2 here] had an IC50 on Endothelin-1 receptor of 12 nM. The compound also yielded a pKb in the data set listed under Rattus norvegicus of 7.9.

On Endothelin-1 receptor, `Cc1ccccc1C(Oc1cc(OCc2ccncc2)ccc1C#N)C(=O)O` (centres undefined) yielded an IC50 of 9 nM. Moreover, the negative-log Kb (pKb) in the data set filed under Rattus norvegicus was determined as 7.6.

With `N#Cc1ccc(OCc2ccsc2)cc1OC(C(=O)O)c1cccc(Cl)c1` (centres undefined), the IC50 on Endothelin-1 receptor turned out to be 98 nM.

As for `Cc1ccccc1C(Oc1cc(OCc2ccc3c(c2)OCO3)ccc1C#N)C(=O)O` (centres undefined) [listing 2 of 2 here], the Activity in data set [7] is 23 µM/kg and 45 µM/kg; in [8], 26 µM/kg and 34 µM/kg.

As to `COc1ccccc1C(Oc1cc(OCc2ccsc2)ccc1C#N)C(=O)O` (centres undefined), on Endothelin-1 receptor, the IC50 worked out at 529 nM.

Turning to `N#Cc1ccc(OCc2ccncc2)cc1OC(C(=O)O)c1ccsc1` (centres undefined), the IC50 on Endothelin-1 receptor came out at 630 nM.
